In ChEMBL document CHEMBL1772984, “Inhibitor selectivity of a new class of oseltamivir analogs against viral neuraminidase over human neuraminidase enzymes” (Bioorg Med Chem, 2011):
The source made the active and inactive calls. The rule behind the calls is not given here.

Assays:
Sialidase-3 = target: T1, Sialidase-3 (Homo sapiens, UniProt Q9UQ49); assay: (§1) Inhibition of human NEU3 using 4MU-NA as substrate after 1 hr by fluorescence assay
T1 sequence (Q9UQ49 whole entry): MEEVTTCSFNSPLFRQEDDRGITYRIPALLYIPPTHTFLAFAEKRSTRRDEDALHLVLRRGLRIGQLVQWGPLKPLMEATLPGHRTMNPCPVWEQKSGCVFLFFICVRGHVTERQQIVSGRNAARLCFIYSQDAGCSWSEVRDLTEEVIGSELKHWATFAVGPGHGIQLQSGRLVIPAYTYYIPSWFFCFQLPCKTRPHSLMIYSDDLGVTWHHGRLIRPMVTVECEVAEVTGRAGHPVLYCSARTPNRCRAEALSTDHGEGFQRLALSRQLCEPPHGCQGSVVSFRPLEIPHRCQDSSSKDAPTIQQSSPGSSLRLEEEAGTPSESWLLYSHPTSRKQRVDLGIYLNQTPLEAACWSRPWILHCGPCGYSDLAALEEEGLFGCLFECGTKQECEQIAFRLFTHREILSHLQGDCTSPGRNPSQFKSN
Method in brief: (§2)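 Recombinant human NEU3 was used as an N-terminal MBP fusion, expressed in E. coli. Enzyme (0.1 mg/mL before mixing) was preincubated with inhibitor (eight serial-dilution concentrations, five replicates) for 30 min at 37 °C. 4MU-NA was then added from a 1 mM stock in 0.1 M sodium acetate pH 5.0 and incubated 1 h.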

Sialidase-4 = target: T2, Sialidase-4 (Homo sapiens, UniProt Q8WWR8); assay: (§3) Inhibition of human NEU4 using 4MU-NA as substrate after 1 hr by fluorescence assay
T2 sequence (Q8WWR8 whole entry): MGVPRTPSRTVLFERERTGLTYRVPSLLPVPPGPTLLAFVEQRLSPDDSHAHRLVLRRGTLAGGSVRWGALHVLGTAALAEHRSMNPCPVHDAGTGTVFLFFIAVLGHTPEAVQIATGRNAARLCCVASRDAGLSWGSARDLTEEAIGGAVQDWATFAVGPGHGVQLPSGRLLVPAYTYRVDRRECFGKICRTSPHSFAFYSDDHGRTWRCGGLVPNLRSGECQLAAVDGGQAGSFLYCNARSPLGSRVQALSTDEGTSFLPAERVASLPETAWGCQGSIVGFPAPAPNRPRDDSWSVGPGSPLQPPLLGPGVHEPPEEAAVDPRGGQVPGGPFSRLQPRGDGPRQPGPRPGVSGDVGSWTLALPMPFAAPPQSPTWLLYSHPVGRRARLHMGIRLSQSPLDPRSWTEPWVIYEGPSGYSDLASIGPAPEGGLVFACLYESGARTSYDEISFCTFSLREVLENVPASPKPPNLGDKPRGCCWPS
Method in brief: (§4)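 Recombinant human NEU4 was used as a GST fusion, expressed in E. coli BL21(DE3) pLysS and glutathione-agarose purified. Enzyme (0.1 mg/mL before mixing) was preincubated 30 min at 37 °C with inhibitor (eight serial-dilution concentrations, five replicates). 4MU-NA was added from a 1 mM stock in 0.1 M sodium acetate pH 4.5 for 1 h.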

[1] = Inhibition of viral Neuraminidase
[2] = target: T3, Sialidase-3 (Homo sapiens) (UniProt Q9UQ49); assay: as §1; method in brief: as §2
T3 sequence (whole entry): T1 sequence (Q9UQ49 whole entry)

[3] = target: T4, Sialidase-4 (Homo sapiens) (UniProt Q8WWR8); assay: as §3; method in brief: as §4
T4 sequence (whole entry): T2 sequence (Q8WWR8 whole entry)

| IC50 (Sialidase-3) | IC50 (Sialidase-4) | Ki [1] | inhibition [2] | inhibition [3] | Structure (SMILES) |
| --- | --- | --- | --- | --- | --- |
| 350 µM | 800 µM |  |  |  | CCC(CC)O[C@@H]1CC(C(=O)O)=C[C@H](n2cc([C@]3(O)CC[C@H]4[C@@H]5CCc6cc(O)ccc6[C@H]5CC[C@@]43C)nn2)[C@H]1NC(C)=O |
|  |  | 0.072 µM |  |  | CCC(CC)O[C@@H]1CC(C(=O)O)=C[C@H](n2cc(C(O)CC)nn2)[C@H]1NC(C)=O (some centres undefined) |
|  |  |  | inactive | inactive | CCC(CC)O[C@@H]1CC(C(=O)O)=C[C@H](n2cc(CCc3ccccc3)nn2)[C@H]1NC(C)=O |
| > 1000 µM | > 1000 µM |  | inactive | inactive | CCC(CC)O[C@@H]1CC(C(=O)O)=C[C@H](n2cc(C(C)(C)O)nn2)[C@H]1NC(C)=O |
| 30 µM |  |  |  |  | CC(=O)N[C@H]1[C@H]([C@H](O)[C@H](O)CO)OC(C(=O)O)=C[C@@H]1O [NEU5AC2EN] |
| > 1000 µM | > 1000 µM |  |  |  | CCC(CC)O[C@@H]1CC(C(=O)O)=C[C@H](N)[C@H]1NC(C)=O |
|  | > 1000 µM |  |  | inactive | CCC(CC)O[C@@H]1CC(C(=O)O)C=C(n2cc(C(C)(C)O)nn2)[C@H]1NC(C)=O (some centres undefined) |
